# Data taken from ChEMBL document CHEMBL5113423, “Discovery and preclinical profile of sudapyridine (WX-081), a novel anti-tuberculosis agent” (Bioorg Med Chem Lett, 2022).
# How the values were obtained:
# [1] = test system: Mycolicibacterium smegmatis; test: Antimycobacterial activity against Mycobacterium smegmatis ATCC19420 assessed as mycobacterial growth inhibition; assay type: functional
# [2] = test system: Mycolicibacterium smegmatis; test: Antimycobacterial activity against Mycobacterium smegmatis ATCC700084 assessed as mycobacterial growth inhibition; assay type: functional
# [3] = test system: Mycolicibacterium peregrinum; test: Antimycobacterial activity against Mycobacterium peregrinum ATCC700686 assessed as mycobacterial growth inhibition; assay type: functional
# [4] = test system: Mycobacterium tuberculosis; test: Antimycobacterial activity against Mycobacterium tuberculosis H37Rv assessed as mycobacterial growth inhibition by microplate alamar blue assay; assay type: functional
# In short: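 M. tuberculosis H37Rv under normoxic conditions, microplate alamar blue assay (MABA) following Cho et al. Read-out is MIC.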
# [5] = test system: Mycobacterium tuberculosis; test: Antimycobacterial activity against Mycobacterium tuberculosis H37Rv assessed as mycobacterial growth inhibition by low oxygen recovery assay; assay type: functional
# In short: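 M. tuberculosis H37Rv under hypoxic conditions, low-oxygen recovery assay (LORA) following Cho et al. Read-out is MIC.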
# [6] = Cytotoxicity against human HeLa cells; assay type: toxicity, cell-based
# [7] = Cytotoxicity against African green monkey Vero cells; assay type: toxicity, cell-based; settings: chlorocebus sabaeus
# [8] = biological target: Voltage-gated inwardly rectifying potassium channel KCNH2 (Homo sapiens, UniProt Q12809); test: Inhibition of human ERG; assay type: toxicity
# [9] = biological target: Voltage-dependent L-type calcium channel subunit alpha-1C (Homo sapiens, UniProt Q13936); test: Inhibition of human Cav1.2
# [10] = biological target: Sodium channel protein type 5 subunit alpha (Homo sapiens, UniProt Q14524); test: Inhibition of Nav1.5 (unknown origin)
# Cardiac Purkinje fiber = test: Effect on rabbit Purkinje fiber assessed as change in concentration of maximum upstroke velocity; assay type: functional, Oryctolagus cuniculus
# [11] = test system: Mycobacterium tuberculosis; test: Antimycobacterial activity against drug-sensitive Mycobacterium tuberculosis assessed as mycobacterial growth inhibition; assay type: functional
# Sequence of Sodium channel protein type 5 subunit alpha (Q14524 whole entry): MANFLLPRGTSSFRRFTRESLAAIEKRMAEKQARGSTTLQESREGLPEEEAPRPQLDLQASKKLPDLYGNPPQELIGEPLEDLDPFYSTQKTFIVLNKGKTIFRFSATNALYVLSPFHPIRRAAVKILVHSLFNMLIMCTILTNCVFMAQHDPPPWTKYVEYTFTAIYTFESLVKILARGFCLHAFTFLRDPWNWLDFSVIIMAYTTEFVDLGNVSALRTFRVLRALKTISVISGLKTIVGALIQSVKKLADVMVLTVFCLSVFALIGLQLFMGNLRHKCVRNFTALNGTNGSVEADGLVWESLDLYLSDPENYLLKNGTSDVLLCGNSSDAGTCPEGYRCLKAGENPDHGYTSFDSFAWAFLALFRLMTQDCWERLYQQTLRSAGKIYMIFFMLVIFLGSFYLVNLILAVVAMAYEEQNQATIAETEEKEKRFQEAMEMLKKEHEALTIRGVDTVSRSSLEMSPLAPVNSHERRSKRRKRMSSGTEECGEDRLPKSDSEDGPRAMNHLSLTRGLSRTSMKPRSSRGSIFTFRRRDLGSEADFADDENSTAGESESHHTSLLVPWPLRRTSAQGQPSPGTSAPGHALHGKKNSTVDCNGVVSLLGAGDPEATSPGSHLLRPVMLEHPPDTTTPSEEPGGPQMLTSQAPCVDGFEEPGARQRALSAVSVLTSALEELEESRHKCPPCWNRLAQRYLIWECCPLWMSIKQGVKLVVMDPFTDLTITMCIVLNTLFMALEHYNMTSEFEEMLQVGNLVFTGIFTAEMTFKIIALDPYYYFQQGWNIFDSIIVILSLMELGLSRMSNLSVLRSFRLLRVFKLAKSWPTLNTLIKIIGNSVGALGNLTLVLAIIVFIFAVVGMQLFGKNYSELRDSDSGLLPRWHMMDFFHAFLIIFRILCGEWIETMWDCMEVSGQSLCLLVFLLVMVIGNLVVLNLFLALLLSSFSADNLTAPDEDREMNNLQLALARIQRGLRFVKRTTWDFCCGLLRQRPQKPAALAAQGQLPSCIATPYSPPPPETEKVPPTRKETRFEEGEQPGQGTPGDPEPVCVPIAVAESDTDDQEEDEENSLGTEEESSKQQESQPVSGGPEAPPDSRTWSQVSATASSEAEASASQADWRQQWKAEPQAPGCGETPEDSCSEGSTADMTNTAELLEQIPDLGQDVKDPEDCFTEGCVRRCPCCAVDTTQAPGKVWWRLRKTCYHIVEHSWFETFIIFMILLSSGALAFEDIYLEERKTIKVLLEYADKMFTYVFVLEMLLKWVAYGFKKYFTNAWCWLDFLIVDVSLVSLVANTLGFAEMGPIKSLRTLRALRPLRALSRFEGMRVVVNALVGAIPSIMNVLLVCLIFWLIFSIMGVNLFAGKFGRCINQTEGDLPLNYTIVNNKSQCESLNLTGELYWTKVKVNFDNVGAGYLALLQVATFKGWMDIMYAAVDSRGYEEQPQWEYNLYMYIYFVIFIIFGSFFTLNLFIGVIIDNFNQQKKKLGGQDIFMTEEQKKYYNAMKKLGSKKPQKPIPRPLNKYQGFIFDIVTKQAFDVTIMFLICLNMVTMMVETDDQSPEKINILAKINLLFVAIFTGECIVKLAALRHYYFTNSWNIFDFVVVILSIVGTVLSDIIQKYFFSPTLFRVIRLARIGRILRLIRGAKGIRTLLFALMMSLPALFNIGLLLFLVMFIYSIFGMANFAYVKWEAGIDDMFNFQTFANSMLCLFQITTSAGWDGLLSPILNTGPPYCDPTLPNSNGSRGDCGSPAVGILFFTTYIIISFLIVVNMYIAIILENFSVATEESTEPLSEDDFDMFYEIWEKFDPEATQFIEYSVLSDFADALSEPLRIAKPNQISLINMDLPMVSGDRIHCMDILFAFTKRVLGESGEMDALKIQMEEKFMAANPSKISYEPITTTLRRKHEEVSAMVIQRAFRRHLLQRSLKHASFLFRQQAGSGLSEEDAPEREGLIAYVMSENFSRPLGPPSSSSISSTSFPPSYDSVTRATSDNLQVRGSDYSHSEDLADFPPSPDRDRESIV
# Sequence of Voltage-dependent L-type calcium channel subunit alpha-1C (Q13936 whole entry): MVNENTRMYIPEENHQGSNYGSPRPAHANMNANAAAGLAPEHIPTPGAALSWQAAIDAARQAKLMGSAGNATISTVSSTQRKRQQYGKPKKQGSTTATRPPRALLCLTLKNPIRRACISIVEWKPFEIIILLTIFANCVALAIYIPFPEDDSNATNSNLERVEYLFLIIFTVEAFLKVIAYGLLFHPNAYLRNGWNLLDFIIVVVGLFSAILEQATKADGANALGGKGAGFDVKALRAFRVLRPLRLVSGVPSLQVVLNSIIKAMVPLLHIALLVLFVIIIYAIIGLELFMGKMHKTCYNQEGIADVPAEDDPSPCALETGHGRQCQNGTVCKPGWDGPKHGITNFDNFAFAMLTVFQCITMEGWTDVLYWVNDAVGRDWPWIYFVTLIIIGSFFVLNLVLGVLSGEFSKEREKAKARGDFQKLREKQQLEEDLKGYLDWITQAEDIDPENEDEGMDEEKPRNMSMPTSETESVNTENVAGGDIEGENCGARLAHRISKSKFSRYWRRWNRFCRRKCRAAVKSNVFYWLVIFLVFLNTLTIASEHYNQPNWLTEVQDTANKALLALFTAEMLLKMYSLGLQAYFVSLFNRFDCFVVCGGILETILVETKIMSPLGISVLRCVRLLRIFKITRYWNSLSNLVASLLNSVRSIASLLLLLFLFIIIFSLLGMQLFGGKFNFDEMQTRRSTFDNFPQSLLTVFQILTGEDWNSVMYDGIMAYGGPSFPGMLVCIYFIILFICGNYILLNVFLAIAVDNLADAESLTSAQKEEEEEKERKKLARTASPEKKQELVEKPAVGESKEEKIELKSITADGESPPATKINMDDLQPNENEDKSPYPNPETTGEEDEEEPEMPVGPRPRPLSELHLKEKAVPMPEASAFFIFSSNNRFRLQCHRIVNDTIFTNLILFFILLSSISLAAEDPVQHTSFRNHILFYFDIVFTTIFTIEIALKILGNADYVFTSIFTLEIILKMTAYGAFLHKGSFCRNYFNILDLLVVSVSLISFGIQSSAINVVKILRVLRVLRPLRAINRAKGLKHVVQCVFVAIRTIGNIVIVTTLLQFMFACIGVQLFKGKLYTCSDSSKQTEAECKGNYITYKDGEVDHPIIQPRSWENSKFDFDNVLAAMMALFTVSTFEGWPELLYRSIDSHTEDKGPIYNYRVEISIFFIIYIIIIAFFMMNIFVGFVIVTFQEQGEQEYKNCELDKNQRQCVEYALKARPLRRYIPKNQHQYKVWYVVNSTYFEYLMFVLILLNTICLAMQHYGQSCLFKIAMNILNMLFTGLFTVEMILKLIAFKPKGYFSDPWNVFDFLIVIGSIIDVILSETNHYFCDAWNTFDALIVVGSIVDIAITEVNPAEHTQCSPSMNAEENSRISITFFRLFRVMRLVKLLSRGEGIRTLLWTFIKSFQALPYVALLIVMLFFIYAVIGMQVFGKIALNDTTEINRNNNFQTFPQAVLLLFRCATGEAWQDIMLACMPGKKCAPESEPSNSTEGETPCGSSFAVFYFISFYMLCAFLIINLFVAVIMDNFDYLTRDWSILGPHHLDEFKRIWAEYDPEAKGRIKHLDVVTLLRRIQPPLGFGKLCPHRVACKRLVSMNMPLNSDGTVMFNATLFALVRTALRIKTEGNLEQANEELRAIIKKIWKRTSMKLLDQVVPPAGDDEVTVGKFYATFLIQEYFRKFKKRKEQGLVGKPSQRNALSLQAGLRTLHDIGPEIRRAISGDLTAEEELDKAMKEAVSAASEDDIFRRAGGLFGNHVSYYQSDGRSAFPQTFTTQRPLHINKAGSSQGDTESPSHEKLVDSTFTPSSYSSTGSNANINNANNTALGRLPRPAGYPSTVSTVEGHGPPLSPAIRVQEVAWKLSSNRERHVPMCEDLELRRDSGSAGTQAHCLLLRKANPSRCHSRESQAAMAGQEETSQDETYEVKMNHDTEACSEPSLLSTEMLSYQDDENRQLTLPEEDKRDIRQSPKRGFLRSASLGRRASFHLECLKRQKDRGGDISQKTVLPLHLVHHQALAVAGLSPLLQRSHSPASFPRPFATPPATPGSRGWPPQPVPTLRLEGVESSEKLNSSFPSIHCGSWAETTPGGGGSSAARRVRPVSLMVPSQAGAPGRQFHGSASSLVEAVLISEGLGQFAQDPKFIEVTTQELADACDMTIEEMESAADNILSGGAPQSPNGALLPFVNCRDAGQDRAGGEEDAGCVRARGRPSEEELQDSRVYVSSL
SMILES,MIC [4],MIC [5],CC50 [6],CC50 [7],further results
COc1nc(-c2ccccc2)ccc1[C@@H](c1ccccc1)[C@@](O)(CCN(C)C)c1cccc2ccccc12,,,,,MIC [1]: 1 µg/mL; MIC [2]: 1 µg/mL; MIC [3]: 0.5 µg/mL
COc1nc(-c2ccc(Br)cc2)ccc1[C@@H](c1ccccc1)[C@@](O)(CCN(C)C)c1cccc2ccccc12,0.22 µg/mL,0.22 µg/mL,> 64 µg/mL,> 50 µg/mL,
COc1nc(-c2cccc(Cl)c2)ccc1[C@@H](c1ccccc1)[C@@](O)(CCN(C)C)c1cccc2ccccc12,2.73 µg/mL,1.36 µg/mL,,> 50 µg/mL,
COc1nc(C2CCCCC2)ccc1[C@@H](c1ccccc1)[C@@](O)(CCN(C)C)c1cccc2ccccc12,,1.8 µg/mL,57.7 µg/mL,32.3 µg/mL,
COc1ncc(-c2ccccc2)cc1[C@@H](c1ccccc1)[C@@](O)(CCN(C)C)c1cc(F)cc(F)c1,0.7 µg/mL,0.4 µg/mL,28.8 µg/mL,> 50 µg/mL,
COc1nc(-c2ccccc2Cl)ccc1[C@@H](c1ccccc1)[C@@](O)(CCN(C)C)c1cccc2ccccc12,1.17 µg/mL,3.03 µg/mL,> 64 µg/mL,> 50 µg/mL,
COc1nc(-c2ccccc2F)ccc1[C@@H](c1ccccc1)[C@@](O)(CCN(C)C)c1cccc2ccccc12,1.41 µg/mL,0.57 µg/mL,,> 50 µg/mL,
COc1nc(-c2ccc(OC(F)(F)F)cc2)ccc1[C@@H](c1ccccc1)[C@@](O)(CCN(C)C)c1cccc2ccccc12,0.03 µg/mL,0.61 µg/mL,> 64 µg/mL,> 50 µg/mL,
COc1nc(-c2ccc(F)cc2)ccc1[C@@H](c1ccccc1)[C@@](O)(CCN(C)C)c1cccc2ccccc12,0.34 µg/mL,0.71 µg/mL,> 64 µg/mL,> 50 µg/mL,
CNCC[C@@](O)(c1cccc2ccccc12)[C@H](c1ccccc1)c1cc2cc(Br)ccc2nc1OC,,,,,IC50 [8]: 1730 nM; IC50 [9]: 750 nM; IC50 [10]: > 10000 nM; Activity (Cardiac Purkinje fiber): 0.3 µM
COc1nc(C(C)(C)C)ccc1[C@@H](c1ccccc1)[C@@](O)(CCN(C)C)c1cccc2ccccc12,1.3 µg/mL,2.7 µg/mL,> 64 µg/mL,27.6 µg/mL,
COc1nc(-c2ccc(C(F)(F)F)cc2)ccc1[C@@H](c1ccccc1)[C@@](O)(CCN(C)C)c1cccc2ccccc12,0.96 µg/mL,0.63 µg/mL,> 64 µg/mL,> 50 µg/mL,
COc1nc(-c2ccncc2)ccc1[C@@H](c1ccccc1)[C@@](O)(CCN(C)C)c1cccc2ccccc12,0.7 µg/mL,,9.6 µg/mL,> 50 µg/mL,
CNCC[C@@](O)(c1cccc2ccccc12)[C@H](c1ccccc1)c1ccc(-c2ccc(Cl)cc2)nc1OC,,,,,IC50 [8]: 1890 nM; IC50 [9]: > 3000 nM; IC50 [10]: > 10000 nM; Activity (Cardiac Purkinje fiber): >3 µM
COc1nc(-c2cnsc2)ccc1[C@@H](c1ccccc1)[C@@](O)(CCN(C)C)c1cccc2ccccc12,1.9 µg/mL,3.9 µg/mL,28.8 µg/mL,26.3 µg/mL,
COc1nc(C2CCOCC2)ccc1[C@@H](c1ccccc1)[C@@](O)(CCN(C)C)c1cccc2ccccc12,1.3 µg/mL,2.7 µg/mL,22.5 µg/mL,> 50 µg/mL,
COc1nc(-c2cccc(F)c2)ccc1[C@@H](c1ccccc1)[C@@](O)(CCN(C)C)c1cccc2ccccc12,0.48 µg/mL,1.18 µg/mL,62.8 µg/mL,> 50 µg/mL,
COc1nc(-c2ccc(C#N)cc2)ccc1[C@@H](c1ccccc1)[C@@](O)(CCN(C)C)c1cccc2ccccc12,0.44 µg/mL,0.77 µg/mL,> 64 µg/mL,> 50 µg/mL,
COc1ncc(-c2ccccc2)cc1[C@@H](c1ccccc1)[C@@](O)(CCN(C)C)c1cc(F)ccc1F,0.7 µg/mL,0.7 µg/mL,,> 50 µg/mL,
COc1nc(-c2ccsc2)ccc1[C@@H](c1ccccc1)[C@@](O)(CCN(C)C)c1cccc2ccccc12,,,> 64 µg/mL,24.4 µg/mL,
COc1ncc(-c2ccccc2)cc1[C@@H](c1ccccc1)[C@@](O)(CCN(C)C)c1cccc2ccccc12,1.1 µg/mL,0.7 µg/mL,30.4 µg/mL,> 50 µg/mL,MIC [1]: 0.0312 µg/mL; MIC [2]: 0.0625 µg/mL; MIC [3]: 0.0625 µg/mL
COc1nc(-c2ccc(Cl)c(F)c2)ccc1[C@@H](c1ccccc1)[C@@](O)(CCN(C)C)c1cccc2ccccc12,0.19 µg/mL,0.52 µg/mL,> 64 µg/mL,> 50 µg/mL,
COc1ncc(-c2ccccc2)cc1[C@@H](c1ccccc1)[C@@](O)(CCN(C)C)c1cccc(F)c1F,0.6 µg/mL,0.5 µg/mL,28.1 µg/mL,> 50 µg/mL,
COc1ccc(-c2ccc([C@@H](c3ccccc3)[C@@](O)(CCN(C)C)c3cccc4ccccc34)c(OC)n2)cc1,0.33 µg/mL,0.19 µg/mL,> 64 µg/mL,> 50 µg/mL,
COc1ncc(-c2ccccc2)cc1[C@@H](c1ccccc1)[C@@](O)(CCN(C)C)c1ccccc1,1.5 µg/mL,1.2 µg/mL,11.9 µg/mL,> 50 µg/mL,
NNC(=O)c1ccncc1 [ISONIAZID],,,,,MIC50 [11]: 0.024 µg/mL; MIC90 [11]: 0.032 µg/mL
NC[C@H]1O[C@H](O[C@H]2[C@H](O)[C@@H](O[C@H]3O[C@H](CO)[C@@H](O)[C@H](N)[C@H]3O)[C@H](N)C[C@@H]2N)[C@H](O)[C@@H](O)[C@@H]1O [KANAMYCIN],,,,,MIC50 [11]: 1.22 µg/mL; MIC90 [11]: 1.91 µg/mL
CO[C@H]1/C=C/O[C@@]2(C)Oc3c(C)c(O)c4c(O)c(c(/C=N/N5CCN(C)CC5)c(O)c4c3C2=O)NC(=O)/C(C)=C\C=C\[C@H](C)[C@H](O)[C@@H](C)[C@@H](O)[C@@H](C)[C@H](OC(C)=O)[C@@H]1C [RIFAMPIN],,,,,MIC50 [11]: 0.035 µg/mL; MIC90 [11]: 0.057 µg/mL
